Test results from ChEMBL document CHEMBL3351507, “11H-Pyrido[3',2':4,5]pyrrolo[3,2-c]cinnoline and pyrido[3',2':4,5]pyrrolo[1,2-c][1,2,3]benzotriazine: two new ring systems with antitumor activity” (2014).
Activity calls are given as the source filed them.

How the values were obtained:
[1] = Cytotoxicity against human UACC257 cells assessed as growth inhibition after 72 hrs by MTT assay; format: functional; conditions: UACC-257, 72 h
Outline: (§1)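 NCI 60-cell-line panel screen. Compounds were tested at 5 concentrations in 10-fold dilution (10^-4 to 10^-8 M) across the full panel. GI50 was taken as the molar concentration giving 50% inhibition of net cell growth.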

[2] = system: Malme-3M; assay: Cytotoxicity against human MALME-3M cells assessed as growth inhibition after 72 hrs by MTT assay; format: functional
[3] = Cytotoxicity against human OVCAR5 cells assessed as growth inhibition after 72 hrs by MTT assay; format: functional; conditions: OVCAR-5, 72 h; outline: as §1
[4] = system: CAKI-1; assay: Cytotoxicity against human Caki1 cells assessed as growth inhibition after 72 hrs by MTT assay; format: functional; conditions: CAKI-1, 72 h
[5] = system: A498; assay: Cytotoxicity against human A498 cells assessed as growth inhibition after 72 hrs by MTT assay; format: functional; conditions: A498, 72 h
[6] = system: RPMI-8226; assay: Cytotoxicity against human RPMI8226 cells assessed as growth inhibition after 72 hrs by MTT assay; format: functional; conditions: RPMI-8226, 72 h; outline: as §1
[7] = system: HL-60(TB); assay: Cytotoxicity against human HL-60(TB) cells assessed as growth inhibition after 72 hrs by […] assay; format: functional; conditions: HL-60, 72 h
Outline: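 HL-60(TB) was tested within the NCI 60 human cancer cell line panel. Compounds that met the NCI single-dose activity criteria were retested on the full panel at 5 concentrations in 10-fold dilutions (10-4–10-8 M). GI50 is the molar concentration giving 50% inhibition of net cell growth; TGI was also reported.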

[8] = system: K562; assay: Cytotoxicity against human K562 cells assessed as growth inhibition after 72 hrs by MTT assay; format: functional; conditions: K562, 72 h
[9] = system: SF-268; assay: Cytotoxicity against human SF268 cells assessed as growth inhibition after 72 hrs by MTT assay; format: functional; conditions: SF-268, 72 h; outline: as §1
[10] = system: SW-620; assay: Cytotoxicity against human SW620 cells assessed as growth inhibition after 72 hrs by MTT assay; format: functional; conditions: SW-620, 72 h; outline: as §1
[11] = system: SR; assay: Cytotoxicity against human SR cells assessed as growth inhibition after 72 hrs by MTT assay; format: functional; outline: as §1
[12] = system: MDA-MB-231; assay: Cytotoxicity against human MDA-MB-231 cells assessed as growth inhibition after 72 hrs by MTT assay; format: functional; conditions: MDA-MB-231, 72 h
[13] = system: U-251; assay: Cytotoxicity against human U251 cells assessed as growth inhibition after 72 hrs by MTT assay; format: functional; conditions: U-251, 72 h; outline: as §1
[14] = system: BT-549; assay: Cytotoxicity against human BT549 cells assessed as growth inhibition after 72 hrs by MTT assay; format: functional; conditions: BT-549, 72 h
[15] = system: HOP-92; assay: Cytotoxicity against human HOP92 cells assessed as growth inhibition after 72 hrs by MTT assay; format: functional; conditions: HOP-92, 72 h
[16] = system: NCI-H226; assay: Cytotoxicity against human NCI-H226 cells assessed as growth inhibition after 72 hrs by MTT assay; format: functional; conditions: NCI-H226, 72 h
[17] = system: SF-539; assay: Cytotoxicity against human SF539 cells assessed as growth inhibition after 72 hrs by MTT assay; format: functional; conditions: SF-539, 72 h; outline: as §1
[18] = system: MCF7; assay: Cytotoxicity against human MCF7 cells assessed as growth inhibition after 72 hrs by MTT assay; format: functional; conditions: MCF7, 72 h
[19] = system: NCI-H460; assay: Cytotoxicity against human NCI-H460 cells assessed as growth inhibition after 72 hrs by MTT assay; format: functional; conditions: NCI-H460, 72 h
[20] = system: 786-0; assay: Cytotoxicity against human 786-0 cells assessed as growth inhibition after 72 hrs by MTT assay; format: functional; conditions: 786-0, 72 h
[21] = system: SNB-75; assay: Cytotoxicity against human SNB75 cells assessed as growth inhibition after 72 hrs by MTT assay; format: functional; conditions: SNB-75, 72 h; outline: as §1
[22] = system: A549; assay: Cytotoxicity against human A549 cells assessed as growth inhibition after 72 hrs by MTT assay; format: functional; conditions: A549, 72 h
[23] = Cytotoxicity against human OVCAR3 cells assessed as growth inhibition after 72 hrs by MTT assay; format: functional; conditions: OVCAR-3, 72 h; outline: as §1
[24] = system: Jurkat; assay: Induction of apoptosis in human Jurkat cells assessed as caspase-3 activation at 500 nM after 6 to 24 hrs by plate reader analysis; format: functional, cell-based
Outline: (§2)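 Jurkat cells were treated with 500 nM compound for 6 h and 24 h, then lysed. Lysates were incubated with pNA-conjugated substrates: Ac-DEVD (caspase-3), Ac-IETD (caspase-8) and LEHD (caspase-9). pNA release was read at 405 nm and normalized to Bradford protein. Results are expressed as fold increase over untreated control.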

[25] = system: Jurkat; assay: Cell cycle arrest in human Jurkat cells assessed as accumulation at G1 phase at 0.25 uM after 24 hrs by propidium iodide staining-based flow cytometry (reference value: 62.6%); format: functional
[26] = system: CCRF-CEM; assay: Cytotoxicity against human CEM cells assessed as growth inhibition after 72 hrs by MTT assay; format: functional
Outline: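 Cells were grown in medium with 10% heat-inactivated FBS plus penicillin/streptomycin: RPMI-1640 for Jurkat and CEM, DMEM for A-431, HAM's F12 for LoVo. The doxorubicin-resistant LoVo subclone was kept with 0.1 µg/mL doxorubicin. Cells were seeded at 5x10^3 per well and pre-incubated 24 h at 37 °C.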

[27] = system: Jurkat; assay: Cell cycle arrest in human Jurkat cells assessed as accumulation at G2/M phase at 0.5 uM after 24 hrs by propidium iodide staining-based flow cytometry (reference value: 21.9%); format: functional
[28] = system: LoVo; assay: Anticlonogenic activity against human LoVo cells assessed as inhibition of colony formation of cells incubated for 24 hrs followed by compound washout measured after 1 to 2 weeks by crystal violet staining-based assay; format: functional, cell-based
Outline: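 LoVo cells were plated at 1000 per well in six-well plates and exposed to compound at different concentrations for 24 h. Medium was then replaced, with fresh medium every 2–3 days, until colonies formed (1–2 weeks). Colony number is given as a percentage of untreated cells (100%), as mean ± SEM of 3 independent experiments.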

[29] = system: Jurkat; assay: Cell cycle arrest in human Jurkat cells assessed as accumulation at subG1 phase at 0.25 uM after 24 hrs by propidium iodide staining-based flow cytometry (reference value: 5.3%); format: functional
[30] = system: Jurkat; assay: Induction of ROS generation in human Jurkat cells at 500 nM after 24 hrs by HE/DCFH2-DA staining-based flow cytometry relative to control; format: functional, cell-based
Outline: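 Jurkat cells were exposed to 500 nM compound for 24 h, then loaded in HBSS with 2.5 µM hydroethidine or 0.1 µM H2DCFDA for 30 min at 37 °C. Flow cytometry used 488 nm excitation, with emission at 585 nm (HE) or 530 nm (DCF). Mean ± SEM of 3 experiments.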

[31] = system: Jurkat; assay: Induction of apoptosis in human Jurkat cells assessed as caspase-8 activation at 500 nM after 6 hrs by plate reader analysis; format: functional, cell-based; outline: as §2

Compound: COc1cc2nnc3c4cccnc4[nH]c3c2cc1OC
- GI50 [1]: 3320 nM
- GI50 [2]: 2280 nM
- GI50 [3]: 2530 nM
- GI50 [4]: 180 nM
- GI50 [5]: 2740 nM
- GI50 [6]: 190 nM
- GI50 [7]: 190 nM
- GI50 [8]: 330 nM
- GI50 [9]: 540 nM
- GI50 [10]: 440 nM
- GI50 [11]: 39 nM
- GI50 [12]: 2690 nM
- GI50 [13]: 920 nM
- GI50 [14]: 3700 nM
- GI50 [15]: 210 nM
- GI50 [16]: 1940 nM
- GI50 [17]: 1730 nM
- GI50 [18]: 340 nM
- GI50 [19]: 2460 nM
- GI50 [20]: 320 nM
- GI50 [21]: 1480 nM
- GI50 [22]: 7900 nM
- GI50 [23]: 1150 nM

Compound: O=Nc1c2cccnc2n2nnc3ccc(Cl)cc3c12
- GI50 [1]: 3070 nM
- GI50 [2]: 1220 nM
- GI50 [3]: 1380 nM
- GI50 [4]: 130 nM
- GI50 [5]: 1910 nM
- GI50 [6]: 170 nM
- GI50 [7]: 300 nM
- GI50 [8]: 130 nM
- GI50 [9]: 1210 nM
- GI50 [10]: 190 nM
- GI50 [11]: 17 nM
- GI50 [12]: 680 nM
- GI50 [13]: 1270 nM
- GI50 [14]: 1780 nM
- GI50 [15]: 100 nM
- GI50 [16]: 2190 nM
- GI50 [17]: 1890 nM
- GI50 [18]: 570 nM
- GI50 [19]: 1330 nM
- GI50 [20]: 840 nM
- GI50 [21]: 1420 nM
- GI50 [22]: 2200 nM
- GI50 [23]: 250 nM

Compound: COc1ccc2c(c1)nnn1c3ncccc3c(N=O)c21
- GI50 [1]: 8210 nM
- GI50 [2]: 770 nM
- GI50 [3]: 8020 nM
- GI50 [4]: 89 nM
- GI50 [5]: 1270 nM
- GI50 [6]: 260 nM
- Activity [24]: Active
- Activity [25]: 35.5%
- GI50 [7]: 43 nM
- GI50 [8]: 110 nM
- GI50 [26]: 220 nM
- GI50 [9]: 470 nM
- Activity [27]: 44.7%
- GI50 [10]: 270 nM
- GI50 [11]: 9 nM
- inhibition [28]: Dose-dependent effect
- GI50 [12]: 1260 nM
- GI50 [13]: 720 nM
- Activity [29]: 22.5%
- GI50 [14]: 5060 nM
- GI50 [15]: 42 nM
- Activity [30]: Active
- GI50 [16]: 4140 nM
- GI50 [17]: 470 nM
- GI50 [18]: 130 nM
- GI50 [19]: 1670 nM
- GI50 [20]: 330 nM
- Activity [31]: Active
- GI50 [21]: 850 nM
- GI50 [22]: 10800 nM
- GI50 [23]: 1110 nM

Compound: COc1cc2nnn3c4ncccc4c(N=O)c3c2cc1OC
- GI50 [1]: 4540 nM
- GI50 [2]: 2890 nM
- GI50 [3]: 2690 nM
- GI50 [4]: 48 nM
- GI50 [5]: 15800 nM
- GI50 [6]: 110 nM
- Activity [24]: Active
- Activity [25]: 37.3%
- GI50 [7]: 40 nM
- GI50 [8]: 210 nM
- GI50 [26]: 240 nM
- GI50 [9]: 490 nM
- Activity [27]: 54.3%
- GI50 [10]: 210 nM
- GI50 [11]: 18 nM
- inhibition [28]: Dose-dependent effect
- GI50 [12]: 2600 nM
- GI50 [13]: 600 nM
- Activity [29]: 18.7%
- GI50 [14]: 5530 nM
- GI50 [15]: 39 nM
- Activity [30]: Active
- GI50 [16]: 3700 nM
- GI50 [17]: 1820 nM
- GI50 [18]: 260 nM
- GI50 [19]: 2610 nM
- GI50 [20]: 230 nM
- Activity [31]: Active
- GI50 [21]: 2250 nM
- GI50 [22]: 13300 nM
- GI50 [23]: 460 nM

Compound: COc1ccc2c(c1)nnc1c3cccnc3[nH]c21
- GI50 [1]: 7490 nM
- GI50 [2]: 1060 nM
- GI50 [3]: 5720 nM
- GI50 [4]: 110 nM
- GI50 [5]: 8000 nM
- GI50 [6]: 730 nM
- Activity [24]: Active
- Activity [25]: 30.2%
- GI50 [7]: 160 nM
- GI50 [8]: 220 nM
- GI50 [26]: 650 nM
- GI50 [9]: 730 nM
- Activity [27]: 38.2%
- GI50 [10]: 380 nM
- GI50 [11]: 31 nM
- inhibition [28]: Dose-dependent effect
- GI50 [12]: 1420 nM
- GI50 [13]: 930 nM
- Activity [29]: 27.8%
- GI50 [14]: 3430 nM
- GI50 [15]: 82 nM
- Activity [30]: Active
- GI50 [16]: 2620 nM
- GI50 [17]: 640 nM
- GI50 [18]: 230 nM
- GI50 [19]: 1930 nM
- GI50 [20]: 510 nM
- Activity [31]: Active
- GI50 [21]: 640 nM
- GI50 [22]: 7900 nM
- GI50 [23]: 960 nM
